hERG protect: shields human hERG channel from block by proarrhythmic agents; actives 0.51% (n = 310,000); Q12809; activation (rescue from dofetilide block), less the hit threshold, % at 10 µM; AID 1511; CHO-hERG, FluxOR thallium flux, dofetilide IC70 present;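 active means activation above the mean of controls blocked by dofetilide plus 5 SD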;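 further: thallium influx through hERG after potassium depolarization seen as dye fluorescence rise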
Target sequence (Q12809 whole entry, looked up): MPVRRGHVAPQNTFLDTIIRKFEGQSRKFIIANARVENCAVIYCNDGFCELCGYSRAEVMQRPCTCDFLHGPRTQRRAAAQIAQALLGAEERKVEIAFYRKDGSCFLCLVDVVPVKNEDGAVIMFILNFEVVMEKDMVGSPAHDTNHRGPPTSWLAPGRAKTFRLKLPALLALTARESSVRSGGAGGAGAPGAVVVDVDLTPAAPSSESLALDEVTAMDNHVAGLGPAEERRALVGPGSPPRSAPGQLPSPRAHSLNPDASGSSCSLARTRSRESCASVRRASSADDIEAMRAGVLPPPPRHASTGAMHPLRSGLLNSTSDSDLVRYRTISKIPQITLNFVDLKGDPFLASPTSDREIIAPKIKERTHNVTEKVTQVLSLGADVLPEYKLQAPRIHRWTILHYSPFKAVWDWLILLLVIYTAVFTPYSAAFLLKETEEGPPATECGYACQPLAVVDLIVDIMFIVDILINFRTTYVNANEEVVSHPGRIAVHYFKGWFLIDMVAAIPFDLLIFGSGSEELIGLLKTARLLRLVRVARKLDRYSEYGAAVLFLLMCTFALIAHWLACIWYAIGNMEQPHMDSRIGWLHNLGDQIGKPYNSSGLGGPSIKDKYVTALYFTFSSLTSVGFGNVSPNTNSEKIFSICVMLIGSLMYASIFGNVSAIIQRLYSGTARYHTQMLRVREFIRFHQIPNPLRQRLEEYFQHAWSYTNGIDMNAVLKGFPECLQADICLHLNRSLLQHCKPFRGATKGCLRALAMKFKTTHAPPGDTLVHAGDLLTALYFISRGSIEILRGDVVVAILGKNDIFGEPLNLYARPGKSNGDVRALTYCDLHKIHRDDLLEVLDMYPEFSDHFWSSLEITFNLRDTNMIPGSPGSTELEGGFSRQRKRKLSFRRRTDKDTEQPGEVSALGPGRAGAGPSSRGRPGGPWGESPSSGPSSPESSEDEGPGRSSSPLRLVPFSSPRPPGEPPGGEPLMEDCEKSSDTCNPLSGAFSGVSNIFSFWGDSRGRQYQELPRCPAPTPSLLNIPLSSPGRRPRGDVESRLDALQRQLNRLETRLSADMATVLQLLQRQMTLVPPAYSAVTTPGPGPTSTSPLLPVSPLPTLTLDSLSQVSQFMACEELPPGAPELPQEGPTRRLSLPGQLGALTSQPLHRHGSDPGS
Kir21 block: inhibitors of mouse Kir2.1 inward-rectifier potassium channel. P35561. HEK293-Kir2.1, FluxOR thallium flux fluorescence; active compounds read low. B-score at 10 µM. actives 0.85% (n = 310,000). AID 1672;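 active means fluorescence ratio B-score at or below minus 3 SD of library scores, with starting-brightness B-score within 2 SD, cut at about -4.2 in these data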;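 further: channel flux triggered by added potassium and thallium sulfate stimulus; B-score of peak minus minimum fluorescence over baseline after thallium stimulus; more negative B-score means stronger Kir2.1 block with less thallium influx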
KCNK3 inh: human KCNK3 channel inhibition, primary screen; O14649; B-score at 10 µM; actives 0.84% (n = 340,000); CHO-KCNK3 thallium flux, FluxOR fluorescence; active compounds read low; AID 602410;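 active means B-score under library mean minus 4 SD, starting fluorescence ratio at most library mean plus 5 SD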;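 further: more negative B-score means stronger inhibition of thallium flux through KCNK3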
KCNQ1 block: inhibitors of human KCNQ1 potassium channel | CHO-K1 KCNQ1, FluxOR thallium flux fluorescence; active compounds read high | P51787 | B-score at 10 µM | actives 1.3% (n = 310,000) | AID 2642;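 active means compounds whose thallium flux B-score, printed positive for inhibition, exceeds three library SD while starting fluorescence stays within three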;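 further: channel opened by potassium depolarization with thallium stimulus after 20 min compound exposure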
KCNK9 block: human KCNK9 channel inhibition; HEK293 KCNK9, FluxOR thallium flux fluorescence; active compounds read low; B-score at 10 µM; actives 1.2% (n = 310,000);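 active means ratio B-score over 3 SD below the library mean, with starting fluorescence within 5 SD of its mean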;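 further: negative B-score means less thallium flux so channel inhibition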
KCNQ1 pot: human KCNQ1 channel potentiation or activation. CHO-K1 KCNQ1, thallium flux FluxOR fluorescence; active compounds read high. B-score at 10 µM. actives 0.35% (n = 310,000);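 active means fluorescence ratio B-score, a plate-corrected score, at least three library SD, with initial intensity B-score within 5 SD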
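Assay system: CHO-K1 cells stably expressing KCNQ1; Medium: assay buffer with matched DMSO; Also added: K+/Tl+ depolarizing stimulus; Dosing: single dose; Timing: dye 90 min, compound 20 min, room temperature; Measured by: kinetic FluxOR thallium fluorescence, 10-s 1-Hz baseline, 110-s post-stimulus read; Read-out: peak-minus-minimum fluorescence over initial fluorescence, negative-control normalized, B-scored.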
KCNK9 inh conf: human KCNK9 inhibitor confirmation; shares compounds with KCNK9 block; HEK293 KCNK9 cells, FluxOR thallium flux fluorescence; inhibition, % at 10 µM; actives 43% (n = 4,900);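 active means thallium signal inhibited by more than 5 SD of the compound-free buffer control wells, on both duplicate plates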;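 further: 0% = assay buffer control wells without compound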
Kir2-1 spec: mouse Kir2.1 off-target activity of KCNK9 modulators; shares compounds with KCNK9 block; actives 4% (n = 4,900); Kir2.1 cells, FluxOR thallium flux fluorescence; inhibition, % at 10 µM;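 active means thallium signal drop more than 5 SD beyond the mean of the no-compound control wells, seen in both duplicate plates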;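 further: signal is fluorescence rise after thallium addition divided by baseline fluorescence; plate controls were assay buffer only for no effect and full block by chlorpromazine control for full effect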
HEK293 Tl ctr: non-induced cell nonspecific activity of KCNK9 modulators; shares compounds with KCNK9 block; non-induced KCNK9-HEK293, FluxOR thallium flux; inhibition, % at 10 µM; actives 40% (n = 4,900);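 active means thallium signal drop beyond 5 SD of the untreated control mean, on both duplicate plates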;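 further: plate controls were buffer only IC0 wells for no effect and SID17386958 at its maximal inhibitory level for full effect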
Starred values were filed as active, the others as inactive; i = inactive; . = no result shown. This is a sample that favours compounds with a hit; in the whole collection about 3.7% have one here.

SMILES	hERG protect	Kir21 block	KCNK3 inh	KCNQ1 block	KCNK9 block	KCNQ1 pot	KCNK9 inh conf	Kir2-1 spec	HEK293 Tl ctr
Cc1ccc(-c2cc(C(=O)Nc3c(C)n(C)n(-c4ccccc4)c3=O)[nH]n2)c(O)c1C	-20	-0.62	i	i	i	i	.	.	.
CC(NC(=O)Cn1cc2c(n1)CCCCC2)c1ccccc1 (stereo unspecified)	-7	-2.5	i	i	i	i	.	.	.
Cc1cc(C)c(C#N)c(N2CCN(C(=O)C3COc4ccccc4O3)CC2)n1 (stereo unspecified)	.	.	i	.	.	.	.	.	.
O=[N+]([O-])c1ccc(N2N=C(c3ccccc3)CC2c2ccccc2O)cc1 (stereo unspecified)	-7	0.09	i	i	i	i	.	.	.
CC(C)CCn1nc(C(=O)Nc2nc3c(s2)CCCC3)c2ccccc2c1=O	-9	-1.7	i	i	-17*	i	76%*	i	i
CCN1CCN(CCCOc2ccccc2-c2ccccc2)CC1	-12	0.34	i	i	i	i	.	.	.
O=C(CSc1cccc2cccc(Cl)c12)NCc1cccs1	-8	-0.21	i	i	i	i	.	.	.
CCCCC(=O)NCCc1cc2c(OC)ccc(OC)c2[nH]c1=O	-10	-1.1	i	i	i	i	i	i	i
O=C(Nc1ccc(Cl)cn1)c1cccc2c(Br)cccc12	-7	-0.56	i	i	-17*	i	71%*	i	42%*
COc1cc(C)c(C(=O)Oc2cc(C)c(C(=O)O)c(O)c2C)c(OC)c1C	-9	-0.02	i	i	i	i	i	i	i
O=C(CN1C(=O)NC2(CCCC2)C1=O)OCCOc1ccc(Cl)cc1	-17	-1.3	i	i	i	i	.	.	.
Cc1ccc(NS(=O)(=O)c2cccc(C(=O)NCCc3c[nH]c4ccccc34)c2)c(C)c1	-17	1.1	i	i	i	i	i	i	27%*
Cc1ccc(CNC(=O)c2nccnc2C(=O)O)cc1	-5	0.01	i	i	i	i	.	.	.
Cc1c(C(=O)N(C)C2CCCCC2)sc2ncnc(N3CCN(c4ccccc4)CC3)c12	-8	0.17	i	i	i	i	i	i	i
CCOc1ccccc1CNC(=O)CCCc1cn(C)c2ccccc12	-5	-2.8	i	i	i	i	i	i	i
COc1ccc(C2C=C(c3ccc(Br)s3)Nc3ncnn32)cc1OC (stereo unspecified)	-5	-0.24	.	i	i	i	.	.	.
Cc1cc(N2CCCCC2)n2ncc(-c3ccc(Cl)cc3)c2n1	-12	0.6	i	i	-11*	i	54%*	i	36%*
Oc1ccc(Br)cc1CNc1cccc2cccnc12	-11	0.02	i	i	-13*	i	52%*	i	40%*
COc1ccc(-n2c(SCC(=O)Nc3ccc4c(c3)OCO4)nc3ccccc3c2=O)cc1	-7	1.3	i	i	-9.3*	i	38%*	i	36%*
C[n+]1c2n(c3ccccc31)N=C(c1cc(C(C)(C)C)c(O)c(C(C)(C)C)c1)CS2	-38	-7.8*	-13*	7*	-19*	i	76%*	46%*	32%*
CN1CSC2=C(C#N)C(c3cccc(OCc4ccccc4)c3)CC(=O)N2C1 (stereo unspecified)	-7	0.26	i	i	i	i	i	i	i
